Measurements as given in ChEMBL document CHEMBL1137537, “Novel oxotremorine-related heterocyclic derivatives: Synthesis and in vitro pharmacology at the muscarinic receptor subtypes” (Bioorg Med Chem, 2007).

What was measured:
[1] = Agonist activity at muscarinic M2 receptor in electrically stimulated guinea-pig left atrium; type: functional, tissue-based; settings: Cavia porcellus, Cardiac atrium
[2] = Binding affinity to muscarinic M1 receptor in electrically stimulated New Zealand rabbit vas deferens; type: tissue-based, Oryctolagus cuniculus
How it was run: (§1)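 Apparent affinity pKD: for full agonists by receptor inactivation with phenoxybenzamine (1-10 µM, 20-30 min); for partial agonists by McKay's method comparing curves with reference full agonist; mean of 6-8 experiments.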

[3] = target: Muscarinic acetylcholine receptor M3 (Homo sapiens, UniProt P20309); test: Displacement of [3H]QNB from human muscarinic M3 receptor expressed in CHO cells; type: cell-based
Sequence of Muscarinic acetylcholine receptor M3 (Homo sapiens, UniProt P20309) (P20309 whole entry): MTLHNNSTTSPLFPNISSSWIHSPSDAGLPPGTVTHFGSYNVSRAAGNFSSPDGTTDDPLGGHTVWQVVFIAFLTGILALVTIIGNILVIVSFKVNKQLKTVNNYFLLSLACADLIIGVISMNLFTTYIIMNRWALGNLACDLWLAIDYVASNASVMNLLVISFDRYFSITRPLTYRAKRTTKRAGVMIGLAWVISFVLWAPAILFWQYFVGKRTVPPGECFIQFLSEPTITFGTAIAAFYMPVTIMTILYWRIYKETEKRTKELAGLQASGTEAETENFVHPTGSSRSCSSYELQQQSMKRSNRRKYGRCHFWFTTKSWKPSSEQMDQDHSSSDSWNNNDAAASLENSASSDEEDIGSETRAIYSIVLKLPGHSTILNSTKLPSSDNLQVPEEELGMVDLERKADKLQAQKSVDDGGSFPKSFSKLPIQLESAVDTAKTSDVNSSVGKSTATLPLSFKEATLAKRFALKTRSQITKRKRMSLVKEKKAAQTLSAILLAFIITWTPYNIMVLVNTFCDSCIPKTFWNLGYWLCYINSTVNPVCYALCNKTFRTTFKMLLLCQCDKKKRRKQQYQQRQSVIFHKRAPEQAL

[4] = target: T1, Muscarinic acetylcholine receptor M4 (Homo sapiens, UniProt P08173); test: Displacement of [3H]QNB from human muscarinic M4 receptor expressed in CHO cells; type: cell-based
T1 sequence (P08173 whole entry): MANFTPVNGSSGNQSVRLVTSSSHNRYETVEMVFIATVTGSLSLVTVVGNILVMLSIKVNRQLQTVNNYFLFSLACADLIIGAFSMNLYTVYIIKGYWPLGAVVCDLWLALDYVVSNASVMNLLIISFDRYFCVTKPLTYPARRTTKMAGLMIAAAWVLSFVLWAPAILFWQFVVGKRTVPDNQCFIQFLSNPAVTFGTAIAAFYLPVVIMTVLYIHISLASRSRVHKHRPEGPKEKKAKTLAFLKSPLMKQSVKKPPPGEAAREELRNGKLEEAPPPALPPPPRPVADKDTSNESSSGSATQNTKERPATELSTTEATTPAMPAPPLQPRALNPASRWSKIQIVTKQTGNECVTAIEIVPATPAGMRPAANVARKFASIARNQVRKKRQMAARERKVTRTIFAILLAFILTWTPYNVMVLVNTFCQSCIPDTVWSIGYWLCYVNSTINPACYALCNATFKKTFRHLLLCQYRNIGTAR
How it was run: (§2)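 Membranes (10-50 µg protein) from stable CHO lines expressing human m2-m5, competed against 180 pM [3H]QNB in 50 mM Tris-HCl pH 7.4 with 1% DMSO; 120 min at 25 °C to equilibrium; nonspecific binding with 0.5 µM atropine; GF-C filtration, scintillation counting; IC50 by logistic fit, Ki via Cheng–Prusoff using saturation-derived KD (5–2500 pM [3H]QNB).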

[5] = target: T2, Muscarinic acetylcholine receptor M5 (Homo sapiens, UniProt P08912); test: Displacement of [3H]QNB from human muscarinic M5 receptor expressed in CHO cells; type: cell-based
T2 sequence (P08912 whole entry): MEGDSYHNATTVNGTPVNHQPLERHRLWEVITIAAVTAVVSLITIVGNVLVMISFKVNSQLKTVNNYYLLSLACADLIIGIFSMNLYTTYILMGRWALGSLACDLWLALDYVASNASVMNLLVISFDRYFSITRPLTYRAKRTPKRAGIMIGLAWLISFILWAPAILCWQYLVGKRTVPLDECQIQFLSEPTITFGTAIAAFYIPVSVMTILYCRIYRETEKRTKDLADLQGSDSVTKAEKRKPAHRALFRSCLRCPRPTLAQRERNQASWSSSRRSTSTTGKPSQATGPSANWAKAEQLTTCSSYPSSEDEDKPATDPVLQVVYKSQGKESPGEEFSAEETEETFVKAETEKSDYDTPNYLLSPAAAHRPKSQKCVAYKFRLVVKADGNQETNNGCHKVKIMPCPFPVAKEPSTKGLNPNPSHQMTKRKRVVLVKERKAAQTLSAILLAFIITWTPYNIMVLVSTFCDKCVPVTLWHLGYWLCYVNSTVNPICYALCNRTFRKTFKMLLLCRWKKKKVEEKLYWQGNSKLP

[6] = target: T3, Muscarinic acetylcholine receptor M3 (Cavia porcellus, UniProt Q8VH26); test: Binding affinity to muscarinic M3 receptor in guinea-pig ileum; type: tissue-based; how it was run: as §1
T3 sequence (Q8VH26 whole entry): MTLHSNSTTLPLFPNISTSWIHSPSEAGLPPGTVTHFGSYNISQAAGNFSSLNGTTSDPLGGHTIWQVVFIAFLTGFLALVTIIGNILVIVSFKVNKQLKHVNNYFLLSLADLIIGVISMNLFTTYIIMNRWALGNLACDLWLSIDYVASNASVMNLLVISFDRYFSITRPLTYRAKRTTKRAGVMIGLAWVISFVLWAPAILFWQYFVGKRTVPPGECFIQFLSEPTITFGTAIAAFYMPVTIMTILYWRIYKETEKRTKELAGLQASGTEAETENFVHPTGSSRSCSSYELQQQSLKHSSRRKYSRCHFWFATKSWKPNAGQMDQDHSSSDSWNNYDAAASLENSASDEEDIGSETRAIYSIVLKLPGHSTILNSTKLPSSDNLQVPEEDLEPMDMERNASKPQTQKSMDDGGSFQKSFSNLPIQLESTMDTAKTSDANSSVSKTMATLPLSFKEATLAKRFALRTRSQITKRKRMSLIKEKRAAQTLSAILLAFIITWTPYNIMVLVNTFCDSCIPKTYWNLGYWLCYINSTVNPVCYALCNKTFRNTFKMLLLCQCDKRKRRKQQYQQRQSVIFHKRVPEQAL

[7] = Agonist activity at muscarinic M1 receptor in electrically stimulated New Zealand rabbit vas deferens; type: functional, tissue-based; settings: Oryctolagus cuniculus
Oryctolagus cuniculus = species: Oryctolagus cuniculus; test: Intrinsic activity at muscarinic M1 receptor in electrically stimulated New Zealand rabbit vas deferens relative to McN-A-343; type: tissue-based
How it was run: (§3)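 Intrinsic activity as ratio of compound's maximal response to that of reference full agonist (McN-A-343 for vas deferens, bethanechol for atrium and ileum), from cumulative concentration–response curves; mean of 6-8 experiments.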

[8] = target: T4, Muscarinic acetylcholine receptor M2 (Homo sapiens, UniProt P08172); test: Displacement of [3H]QNB from human muscarinic M2 receptor expressed in CHO cells; type: cell-based; how it was run: as §2
T4 sequence (P08172 whole entry): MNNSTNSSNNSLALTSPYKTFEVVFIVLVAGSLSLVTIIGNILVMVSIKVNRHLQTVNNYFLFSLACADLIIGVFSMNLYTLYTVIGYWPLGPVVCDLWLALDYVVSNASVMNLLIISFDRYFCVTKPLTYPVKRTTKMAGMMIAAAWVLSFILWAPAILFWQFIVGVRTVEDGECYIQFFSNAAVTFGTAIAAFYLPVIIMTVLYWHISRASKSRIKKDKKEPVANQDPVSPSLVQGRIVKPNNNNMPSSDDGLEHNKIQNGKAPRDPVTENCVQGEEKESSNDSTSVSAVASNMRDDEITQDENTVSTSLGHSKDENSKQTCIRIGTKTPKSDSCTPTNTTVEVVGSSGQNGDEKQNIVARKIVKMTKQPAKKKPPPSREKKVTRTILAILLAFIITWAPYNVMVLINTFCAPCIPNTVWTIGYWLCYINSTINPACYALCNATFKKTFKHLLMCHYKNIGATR

[9] = target: T3, Muscarinic acetylcholine receptor M3; test: Agonist activity at muscarinic M3 receptor in guinea-pig ileum; type: functional, tissue-based
How it was run: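 Guinea-pig ileal segments 2–3 cm, 1.0 g tension, 37 °C Krebs-Henseleit with carbogen, 45 min equilibration; isometric contractions to cumulative agonist concentrations; pEC50 by least-squares linear regression; mean of 6-8 experiments.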

[10] = target: T5, Muscarinic acetylcholine receptor M1 (Homo sapiens, UniProt P11229); test: biochemical; type: cell-based, CHO
T5 sequence (P11229 whole entry): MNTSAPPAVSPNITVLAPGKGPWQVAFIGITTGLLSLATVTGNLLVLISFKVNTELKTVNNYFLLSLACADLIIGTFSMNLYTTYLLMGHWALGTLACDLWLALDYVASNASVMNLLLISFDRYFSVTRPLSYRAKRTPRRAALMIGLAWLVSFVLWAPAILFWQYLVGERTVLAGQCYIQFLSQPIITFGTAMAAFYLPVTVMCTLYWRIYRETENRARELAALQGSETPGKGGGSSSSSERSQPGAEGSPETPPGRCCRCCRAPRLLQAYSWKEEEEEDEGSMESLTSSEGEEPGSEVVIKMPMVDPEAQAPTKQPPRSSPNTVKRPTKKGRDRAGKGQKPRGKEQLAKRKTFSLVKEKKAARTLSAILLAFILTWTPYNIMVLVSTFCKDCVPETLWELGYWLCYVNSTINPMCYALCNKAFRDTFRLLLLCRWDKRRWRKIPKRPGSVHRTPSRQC

[11] = Binding affinity to muscarinic M2 receptor in electrically stimulated guinea-pig left atrium; type: tissue-based, Cavia porcellus, Cardiac atrium; how it was run: as §1
[12] = target: Muscarinic acetylcholine receptor M3 (Cavia porcellus) (UniProt Q8VH26); test: Intrinsic activity at muscarinic M3 receptor in guinea-pig ileum relative to benthanechol; type: tissue-based; how it was run: as §3
Sequence of Muscarinic acetylcholine receptor M3 (Cavia porcellus) (Q8VH26 1-587): as the sequence (Q8VH26 whole entry) above

Cavia porcellus = species: Cavia porcellus; test: Intrinsic activity at muscarinic M2 receptor in electrically stimulated guinea-pig left atrium relative to benthanechol; type: tissue-based; settings: Cardiac atrium; how it was run: as §3
[13] = Antagonist activity at muscarinic M1 receptor in electrically stimulated New Zealand rabbit vas deferens; type: functional, Oryctolagus cuniculus
How it was run: (§4)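 Antagonist mode: after 30 min incubation with test compound (10 nM–100 µM), concentration–response curve to full agonist (bethanechol or McN-A-343) repeated; pKB as molar concentration giving twofold EC50 shift, Furchgott's method; mean of 6-8 experiments.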

[14] = target: Muscarinic acetylcholine receptor M3 (Cavia porcellus) (UniProt Q8VH26); test: Antagonist activity at muscarinic M3 receptor in guinea-pig ileum; type: functional, tissue-based; how it was run: as §4
[15] = Antagonist activity at muscarinic M2 receptor in electrically stimulated guinea-pig left atrium; type: functional, Cavia porcellus, Cardiac atrium; how it was run: as §4

C[N+]1(CC#CCOC2=NOCC2)CCCCC1.[I-]
EC50 [1]: 0.0457 µM
pKd [2]: 6.51
Ki [3]: 4.74 µM
Ki [4]: 1.68 µM
Ki [5]: 4.12 µM
Kd [6]: 0.295 µM
EC50 [7]: 0.794 µM
Intrinsic activity (Oryctolagus cuniculus): 0.4
Ki [8]: 0.219 µM
EC50 [9]: 0.269 µM
Ki [10]: 7.37 µM
pKd [11]: 6.74
Intrinsic activity [12]: 1
Intrinsic activity (Cavia porcellus): 1

C[N+]1(CC#CCOc2cc(-c3ccccc3)on2)CCCC1.[I-]
pKb [13]: 6.88
pKb [14]: 5.53
Ki [3]: 1.45 µM
Ki [4]: 5.99 µM
Ki [5]: 1.84 µM
Intrinsic activity (Oryctolagus cuniculus): 0
pKb [15]: 5.95
Ki [8]: > 10 µM
Ki [10]: 3.38 µM
Intrinsic activity [12]: 0
Intrinsic activity (Cavia porcellus): 0

C[N+](C)(C)CC#CCOC(=O)Nc1cccc(Cl)c1.[Cl-]
pKd [2]: 7.2
EC50 [7]: 0.398 µM
Intrinsic activity (Oryctolagus cuniculus): 1

Cc1cc(OCC#CCN2CCCC2)no1.O=C(O)/C=C/C(=O)O
pKb [13]: 5.66
Ki [5]: > 10 µM
Kd [6]: 15.5 µM
Intrinsic activity (Oryctolagus cuniculus): 0
pKb [15]: 4.81
Ki [8]: > 10 µM
EC50 [9]: 15.1 µM
Intrinsic activity [12]: 0.4
Intrinsic activity (Cavia porcellus): 0

C[N+]12CCC(CC1)/C(=N/OCC#CCOc1ccon1)C2.[I-]
EC50 [1]: > 100 µM
pKd [2]: 3.82
Ki [5]: > 10 µM
Kd [6]: 9.33 µM
EC50 [7]: 4.27 µM
Intrinsic activity (Oryctolagus cuniculus): 0.9
Ki [8]: > 10 µM
EC50 [9]: 3.55 µM
Intrinsic activity [12]: 0.7

Cc1cc(OCC#CC[N+]2(C)CCCC2)no1.[I-]
EC50 [1]: 0.251 µM
pKb [13]: 6.01
Ki [3]: 7.39 µM
Ki [4]: 5.93 µM
Ki [5]: 7.51 µM
Kd [6]: 1.66 µM
Intrinsic activity (Oryctolagus cuniculus): 0
Ki [8]: 2.04 µM
EC50 [9]: 0.55 µM
Ki [10]: 7.68 µM
pKd [11]: 6.72
Intrinsic activity [12]: 0.9
Intrinsic activity (Cavia porcellus): 1

C[N+]1(CC#CCOC2=NOCC2)CCc2ccccc21 (stereo not given)
Ki [3]: 5.54 µM
Ki [4]: > 10 µM
Ki [5]: > 10 µM
Ki [8]: 4.1 µM
Ki [10]: > 10 µM

C[N+]1(CC#CCOC2=NOCC2)CCc2ccccc2C1 (stereo not given)
Ki [3]: 0.887 µM
Ki [4]: 2.26 µM
Ki [5]: 5.66 µM
Ki [8]: 0.474 µM
Ki [10]: 6.96 µM

C(#CCN1CCc2ccccc21)COC1=NOCC1
Ki [5]: > 10 µM
Ki [8]: > 10 µM

O=C1CCON1CC#CCN1C2CCCC1CC2
Ki [5]: > 10 µM
Ki [8]: > 10 µM

C(#CCN1CCc2ccccc2C1)COC1=NOCC1
Ki [5]: > 10 µM
Ki [8]: > 10 µM
